Assay outcomes: PubChem BioAssay, several laboratories
Compounds with a hit are over-represented: about 3.6% of the library has one in this group of screens.
HSF1 inh = HSF1 inhibition | activity change, negative = inhibition, % at 7.5 µM (by protocol) | NIH3T3-HGL HSE-luciferase, MG132-induced, luminescence 8 h; hits give low values | AID 2098 | 0.77% of 300,000 active;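 active = more than half of replicate wells show activity change below -50%, luminescence cut by over half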;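 note: luciferase reports HSF-1 transcriptional activity via heat shock element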
PERK inhibitor = human PERK inhibition, primary cell-based screen; CHO PERK-DD fusion, SEAP luminescence translation reporter; inhibition, % at 5.6 µM; 0.17% of 220,000 active; Q9NZJ5;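 active = inhibition above the mean inhibition of all tested compounds plus 3 SD, set separately per screening campaign, cut at about 2.9% in these data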;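 note: PERK kinase domain activated by AP20187 dimerizer at 100 nM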
Hsp70 activator = Hsp70 transcriptional activation, primary screen | HeLa Hsp70 promoter luciferase reporter, luminescence; scaled: vehicle 0, proteasome-inhibitor control 100% | activation, % at 10 µM | 0.04% of 200,000 active;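 active = activation above the mean across all tested compounds plus 3 SD, cutoff set per campaign, cut at about 5.5% in these data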
STAT3 activator = activators of IL-6 induced STAT3 signaling; U3A cells, IL-6 STAT3-luciferase reporter, luminescence; 100% = signal with IL-6 EC80 alone; activation (% of control), % at 5.6 µM; 0.91% of 190,000 active;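 active = activation above the screen-wide mean of compound activation plus 3 SD, cut at about 130% in these data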
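Material: STAT1-lacking human U3A cells, STAT3 luciferase reporter | Benchmarks: IL-6-only wells as 100% reference | Probe or stimulus: IL-6 (33 ng/mL) | Timing: Compound 1 h, then IL-6 6 h at 37 °C | Detection: Luminescence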
AHR act = human AHR activation. P35869. AHR-responsive luciferase reporter cells, luminescence. activation, % at 5 µM. 2.5% of 320,000 active. AID 2796; in the data active = activation above about 47%
Target sequence (P35869 whole entry, looked up): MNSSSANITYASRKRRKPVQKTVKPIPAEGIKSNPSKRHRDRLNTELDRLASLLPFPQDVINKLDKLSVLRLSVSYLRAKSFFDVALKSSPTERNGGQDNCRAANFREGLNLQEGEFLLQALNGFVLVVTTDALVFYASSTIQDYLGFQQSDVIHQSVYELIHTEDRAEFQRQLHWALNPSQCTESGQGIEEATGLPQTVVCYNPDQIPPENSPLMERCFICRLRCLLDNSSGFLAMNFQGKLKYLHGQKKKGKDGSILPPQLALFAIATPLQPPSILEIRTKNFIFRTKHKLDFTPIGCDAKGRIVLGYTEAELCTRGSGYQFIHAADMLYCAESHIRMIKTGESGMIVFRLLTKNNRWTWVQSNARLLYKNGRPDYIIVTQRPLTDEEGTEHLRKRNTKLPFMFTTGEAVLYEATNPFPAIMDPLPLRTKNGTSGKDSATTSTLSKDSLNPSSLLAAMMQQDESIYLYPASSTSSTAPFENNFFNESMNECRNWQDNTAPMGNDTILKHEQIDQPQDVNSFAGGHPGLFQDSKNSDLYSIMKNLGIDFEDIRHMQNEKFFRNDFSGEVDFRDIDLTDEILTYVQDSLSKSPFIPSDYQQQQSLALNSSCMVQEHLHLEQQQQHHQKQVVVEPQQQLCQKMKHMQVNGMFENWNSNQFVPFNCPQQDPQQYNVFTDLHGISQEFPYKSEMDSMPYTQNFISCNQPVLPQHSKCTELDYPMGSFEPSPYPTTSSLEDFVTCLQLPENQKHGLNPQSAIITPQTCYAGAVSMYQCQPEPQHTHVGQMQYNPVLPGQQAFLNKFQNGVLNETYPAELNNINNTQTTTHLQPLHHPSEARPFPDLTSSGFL
PolyA inh = blocks polyadenylation in yeast reporter cells; 0.02% of 300,000 active; activity score, % at 12 µM; S. cerevisiae SKY197-pL101 polyadenylation reporter, beta-gal luminescence; efflux-impaired pdr1/pdr3 knockout yeast; score 100 = 6 SD above DMSO;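 active = lowest replicate activity score at least 50, where 100 means six control SD above control mean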;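 note: yeast exposed to compound for 9 h at 30 °C; higher score means more reporter readthrough which indicates perturbed polyadenylation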
A number is an active result.

Results for Cc1ccc(S(=O)(=O)Nc2c(Cl)c(Cl)c(O)c3ccccc23)cc1 ?
HSF1 inh: inactive; AHR act: inactive; PolyA inh: inactive

Results for Cc1ccc(NC(=O)c2cccc(NC(=O)CC3SC(N4CCCCC4)=NC3=O)c2)nc1 (configuration not stated) ?
HSF1 inh: inactive; AHR act: inactive; PolyA inh: inactive

What do the screens show for `CC(Sc1nnnn1C)C(=O)Nc1ccc(Oc2ccccc2)cc1` (configuration not stated)?
HSF1 inh: -68; PERK inhibitor: inactive; Hsp70 activator: inactive; STAT3 activator: inactive; AHR act: inactive; PolyA inh: inactive

How did CCOC(=O)c1cnc2c(C(=O)OC)cccc2c1NCc1cccnc1 do in these assays?
HSF1 inh: inactive; PERK inhibitor: inactive; Hsp70 activator: inactive; STAT3 activator: inactive; AHR act: inactive; PolyA inh: inactive

What do the screens show for `COc1ccc(NC(=S)NC(=O)/C=C/c2ccco2)c(OC)c1`?
HSF1 inh: inactive; AHR act: 67.9; PolyA inh: inactive

What do the screens show for `O=C(C1=C(O)C(=O)N(c2ncccn2)C1c1ccc(Cl)cc1)c1ccco1` (configuration not stated)?
HSF1 inh: inactive; PERK inhibitor: inactive; Hsp70 activator: inactive; STAT3 activator: inactive; AHR act: 75; PolyA inh: inactive

How did CC(C)CNC(=O)C1CCN(S(=O)(=O)c2ccc3c(c2)OCCO3)CC1 do in these assays?
HSF1 inh: inactive; AHR act: inactive; PolyA inh: inactive

Results for COc1ccc2c(c1OC)C(=O)N(c1ccccn1)C2 ?
HSF1 inh: inactive; PERK inhibitor: inactive; Hsp70 activator: inactive; STAT3 activator: inactive; AHR act: 52; PolyA inh: inactive

What do the screens show for `O=C(/C=C/c1ccco1)NC(=S)Nc1ccccn1`?
HSF1 inh: inactive; PERK inhibitor: inactive; Hsp70 activator: inactive; STAT3 activator: inactive; AHR act: 66.0; PolyA inh: inactive

What do the screens show for `Cc1ccc(C(=O)NN2C(=O)/C(=C/c3cn(C)c4ccccc34)SC2=S)cc1`?
PERK inhibitor: inactive; Hsp70 activator: inactive; STAT3 activator: inactive; AHR act: inactive

Results for CCOC(=O)CNC(=O)c1ccc(Br)s1 ?
HSF1 inh: inactive; PERK inhibitor: inactive; AHR act: inactive; PolyA inh: inactive

What do the screens show for `Cc1cc(C)nc(Nc2ncc(O)n2-c2ccc(C)c(Cl)c2)n1`?
HSF1 inh: inactive; PERK inhibitor: inactive; Hsp70 activator: inactive; STAT3 activator: inactive; AHR act: 57; PolyA inh: inactive

What do the screens show for `Cc1ccc(NC(=O)c2cccs2)cc1NC(=O)c1cccc(F)c1`?
HSF1 inh: inactive; AHR act: 63.7; PolyA inh: inactive

Results for CC(=O)Nc1ccc(S(=O)(=O)NCCC(=O)Nc2ccc(C)c(F)c2)cc1 ?
HSF1 inh: inactive; AHR act: inactive; PolyA inh: inactive

How did O=C(NCc1cccc(C(F)(F)F)c1)C1CCCN(c2cnccn2)C1 (configuration not stated) do in these assays?
HSF1 inh: inactive; AHR act: 52.0; PolyA inh: inactive

How did COc1ccc(Br)cc1/C=C/C(=O)Nc1ccc2ccccc2c1 do in these assays?
HSF1 inh: inactive; PERK inhibitor: inactive; Hsp70 activator: inactive; STAT3 activator: inactive; AHR act: 49.8; PolyA inh: inactive

How did Cc1ccc(S(=O)(=O)Nc2cc(Cl)ccc2-n2cncn2)cc1 do in these assays?
AHR act: inactive

Results for C=CCN1C(=O)C2C3CC(=O)C(c4ccccc43)C2C1=O (configuration not stated) ?
HSF1 inh: inactive; PERK inhibitor: inactive; Hsp70 activator: inactive; STAT3 activator: inactive; AHR act: inactive; PolyA inh: inactive

How did COc1ccccc1C(=O)Nc1ccc2ccccc2c1 do in these assays?
HSF1 inh: inactive; AHR act: 56.4; PolyA inh: inactive

What do the screens show for `Cn1nnnc1SCc1csc(C2C(C#N)=C(N)OC3=C2C(=O)CCC3)c1` (configuration not stated)?
HSF1 inh: inactive; PERK inhibitor: inactive; Hsp70 activator: inactive; STAT3 activator: inactive; AHR act: inactive; PolyA inh: inactive

What do the screens show for `Cc1occc1-c1nnc(SCC(=O)NC2CC2)n1C(C)C`?
HSF1 inh: inactive; AHR act: inactive; PolyA inh: inactive

How did Fc1ccc(NC(=S)N2CCN(c3ccccn3)CC2)cc1Cl do in these assays?
HSF1 inh: inactive; AHR act: inactive; PolyA inh: inactive

Results for O=C(NC1=C(Nc2ccc(Cl)cc2)C(=O)c2ccccc2C1=O)c1ccccc1 ?
HSF1 inh: inactive; PERK inhibitor: inactive; Hsp70 activator: inactive; STAT3 activator: inactive; AHR act: 69; PolyA inh: inactive

Results for CSCC[C@H](NC(=O)Nc1cccc(Br)c1)C(=O)O ?
HSF1 inh: inactive; PERK inhibitor: inactive; AHR act: inactive; PolyA inh: inactive

How did CCC(Cc1ccccc1)NC(=O)c1ccc2nc(N3CCOCC3)sc2c1 (configuration not stated) do in these assays?
HSF1 inh: inactive; AHR act: 59; PolyA inh: inactive

How did COc1cccc2sc3ccc(C#CC4(O)CCCCC4)cc3c(=O)c12 do in these assays?
HSF1 inh: inactive; AHR act: inactive; PolyA inh: inactive

How did CCCN1CCN(C(=O)c2cc(COc3ccc4ncccc4c3)on2)CC1 do in these assays?
HSF1 inh: -57; PERK inhibitor: inactive; Hsp70 activator: inactive; STAT3 activator: inactive; AHR act: inactive; PolyA inh: inactive

How did COc1c(F)c(F)c(C(=O)Nc2ccccc2N2CCN(C(C)=O)CC2)c(F)c1F do in these assays?
HSF1 inh: inactive; PERK inhibitor: inactive; Hsp70 activator: inactive; STAT3 activator: inactive; AHR act: 50; PolyA inh: inactive

How did N/C(=N\OC(=O)Cc1cccc2ccccc12)c1ccccn1 do in these assays?
HSF1 inh: inactive; PERK inhibitor: inactive; Hsp70 activator: inactive; STAT3 activator: inactive; AHR act: inactive; PolyA inh: inactive

What do the screens show for `COC(=O)c1ccccc1NC(=O)c1nc(S(=O)(=O)Cc2ccccc2)ncc1Cl`?
HSF1 inh: inactive; AHR act: inactive; PolyA inh: inactive

How did CCOc1cccc(/C=N/NC(=O)c2cccnc2)c1O do in these assays?
HSF1 inh: inactive; AHR act: inactive; PolyA inh: inactive

Results for CCN1CCN(C(=O)c2cc(COc3ccc4ncccc4c3)on2)CC1 ?
HSF1 inh: inactive; PERK inhibitor: inactive; Hsp70 activator: inactive; STAT3 activator: inactive; AHR act: inactive; PolyA inh: inactive

What do the screens show for `Cc1ccc[n+](CC(=O)c2ccc(NC(=O)c3ccccc3)cc2)c1C`?
HSF1 inh: inactive; AHR act: inactive; PolyA inh: inactive

What do the screens show for `CCOc1ccc(-c2nnc3ccc(SCC(=O)Nc4nc5ccc(C)cc5s4)nn23)cc1`?
HSF1 inh: inactive; PERK inhibitor: inactive; Hsp70 activator: inactive; STAT3 activator: inactive; AHR act: 63; PolyA inh: inactive

How did COc1cccc(C(=O)NC(=S)NCc2ccco2)c1 do in these assays?
HSF1 inh: inactive; PERK inhibitor: inactive; Hsp70 activator: inactive; STAT3 activator: inactive; AHR act: inactive; PolyA inh: inactive
